According to ChEMBL document CHEMBL3769360, “Phthalimido-thiazoles as building blocks and their effects on the growth and morphology of Trypanosoma cruzi” (Eur J Med Chem, 2016):
Activity calls are given as the source filed them. The calls are words filed in the database; no cut-off is given here.

How the values were obtained:
[1] = Cytotoxicity against BALB/c mouse splenocytes assessed as highest non-toxic concentration causing >90 % incorporation of [3H]-thymidine after 24 hrs by beta counting method; format: cell-based, Splenocyte; conditions: read-out: MNTD90
Method in brief: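 BALB/c mouse splenocytes at 5 × 10^6 cells/well in RPMI-1640 with 10% inactivated FBS. Compounds were dissolved in DMSO (10 mg/mL stock) and serially diluted to 1.0, 5.0, 10, 25, 50 and 100 (final), in triplicate. Controls were saponin and medium with DMSO. 3H-thymidine was added, then 24 h at 37 °C, 5% CO2, and beta counting. Untreated = 100%; >90% incorporation counted as nontoxic.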

Trypanosoma cruzi [2] = test: Trypanocidal activity against trypamostigote form of Trypanosoma cruzi Y infected in African green monkey Vero cells after 24 hrs by neubauer chamber method; format: functional, organism-based
Method in brief: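 Y strain trypomastigotes harvested from Vero cell supernatants, 4 × 10^5 cells/well, compounds in triplicate, benznidazole as positive control. Incubated 24 h at 37 °C, 5% CO2. Motile parasites counted in a Neubauer chamber; untreated wells = 100%. IC50 by nonlinear regression over at least seven concentrations.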

Trypanosoma cruzi [3] = test: Trypanocidal activity against epimastigote form of Trypanosoma cruzi Dm28c after 11 days by neubauer chamber method; format: functional; conditions: 264 h
[4] = Selectivity index, ratio of MNTD90 for cytotoxicity against BALB/c mouse splenocytes to IC50 for trypamostigote form of Trypanosoma cruzi Y infected in African green monkey Vero cells; format: toxicity, cell-based; conditions: read-out: Selectivity Index
Trypanosoma cruzi [5] = test: Induction of ultrastructural changes in trypamostigote form of Trypanosoma cruzi Y assessed as blebs in flagellum at IC50 after 24 hrs by scanning electron microscopic analysis; format: functional, organism-based
Method in brief: (§1)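 Trypomastigotes cultured 24 h in RPMI 1640 (pH 7.5, 20 mM HEPES, 10% FBS, penicillin/streptomycin) with compound at two concentrations (1× and 2×). Washed in PBS and fixed in glutaraldehyde/formaldehyde in 0.1 M cacodylate pH 6.8, then OsO4 postfixed. Dehydrated in graded ethanol, CO2 critical-point dried, gold-coated and examined by SEM against untreated controls.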

Trypanosoma cruzi [6] = test: Induction of ultrastructural changes in trypamostigote form of Trypanosoma cruzi Y assessed as shortening of flagellum at 2 times IC50 after 24 hrs by scanning electron microscopic analysis; format: functional, organism-based; method in brief: as §1
Trypanosoma cruzi [7] = test: Antitrypanosomal activity against trypamostigote form of Trypanosoma cruzi Y assessed as decrease in number of parasites after 24 hrs by scanning electron microscopic analysis; format: functional, organism-based; method in brief: as §1
Trypanosoma cruzi [8] = test: Induction of ultrastructural changes in trypamostigote form of Trypanosoma cruzi Y assessed as alterations in reservosome at IC50 after 24 hrs by uranyl acetate/lead citrate staining based transmission electron microscopic analysis; format: functional, organism-based
Method in brief: (§2)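 Trypomastigotes exposed for 24 h in RPMI 1640 (pH 7.5, 20 mM HEPES, 10% FBS, antibiotics) with compound at 1× or 2× the set concentration. Fixed in 2.5% glutaraldehyde, 4% formaldehyde, 0.1 M cacodylate pH 6.8, postfixed in 2% OsO4. Acetone-dehydrated, epon-embedded, sections stained with uranyl acetate/lead citrate and examined by TEM against untreated parasites.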

Trypanosoma cruzi [9] = test: Induction of ultrastructural changes in trypamostigote form of Trypanosoma cruzi Y assessed as intense cytoplasmic vacuolization at IC50 after 24 hrs by uranyl acetate/lead citrate staining based transmission electron microscopic analysis; format: functional, organism-based; method in brief: as §2
Trypanosoma cruzi [10] = test: Induction of ultrastructural changes in trypamostigote form of Trypanosoma cruzi Y assessed as abnormal chromatin condensation at IC50 after 24 hrs by uranyl acetate/lead citrate staining based transmission electron microscopic analysis; format: functional, organism-based; method in brief: as §2
Trypanosoma cruzi [11] = test: Induction of ultrastructural changes in trypamostigote form of Trypanosoma cruzi Y assessed as swelling of mitochondria at IC50 after 24 hrs by uranyl acetate/lead citrate staining based transmission electron microscopic analysis; format: functional, organism-based; method in brief: as §2
Trypanosoma cruzi [12] = test: Induction of ultrastructural changes in trypamostigote form of Trypanosoma cruzi Y assessed as loss of cytoplasmic material at IC50 after 24 hrs by uranyl acetate/lead citrate staining based transmission electron microscopic analysis; format: functional, organism-based; method in brief: as §2
Trypanosoma cruzi [13] = test: Induction of ultrastructural changes in trypamostigote form of Trypanosoma cruzi Y assessed as alterations in reservosome at 2 times IC50 after 24 hrs by uranyl acetate/lead citrate staining based transmission electron microscopic analysis; format: functional, organism-based; method in brief: as §2
Trypanosoma cruzi [14] = test: Induction of ultrastructural changes in trypamostigote form of Trypanosoma cruzi Y assessed as intense cytoplasmic vacuolization at 2 times IC50 after 24 hrs by uranyl acetate/lead citrate staining based transmission electron microscopic analysis; format: functional, organism-based; method in brief: as §2
Trypanosoma cruzi [15] = test: Induction of ultrastructural changes in trypamostigote form of Trypanosoma cruzi Y assessed as abnormal chromatin condensation at 2 times IC50 after 24 hrs by uranyl acetate/lead citrate staining based transmission electron microscopic analysis; format: functional, organism-based; method in brief: as §2
Trypanosoma cruzi [16] = test: Induction of apoptosis in trypamostigote form of Trypanosoma cruzi Y assessed as necrotic cells after 24 hrs by Annexin V-FITC/propidium iodide staining based flow cytometry; format: functional, organism-based
Method in brief: (§3)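 Trypomastigotes (1 × 10^7) incubated 24 h at 37 °C with or without compound. Then labelled with annexin V-FITC and propidium iodide using a kit per the manufacturer's instructions and analysed by flow cytometry. Two independent experiments, each concentration in duplicate; comparison against untreated cells.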

Trypanosoma cruzi [17] = test: Induction of ultrastructural changes in trypamostigote form of Trypanosoma cruzi Y assessed as dilated endoplasmic reticulum at 2 times IC50 after 24 hrs by uranyl acetate/lead citrate staining based transmission electron microscopic analysis; format: functional, organism-based; method in brief: as §2
Trypanosoma cruzi [18] = test: Induction of ultrastructural changes in trypamostigote form of Trypanosoma cruzi Y assessed as swelling of kinetoplast at 2 times IC50 after 24 hrs by uranyl acetate/lead citrate staining based transmission electron microscopic analysis; format: functional, organism-based; method in brief: as §2
Trypanosoma cruzi [19] = test: Induction of apoptosis in trypamostigote form of Trypanosoma cruzi Y assessed as late apoptotic cells after 24 hrs by Annexin V-FITC/propidium iodide staining based flow cytometry; format: functional, organism-based; method in brief: as §3
Trypanosoma cruzi [20] = test: Induction of apoptosis in trypamostigote form of Trypanosoma cruzi Y assessed as early apoptotic cells after 24 hrs by Annexin V-FITC/propidium iodide staining based flow cytometry; format: functional, organism-based; method in brief: as §3
Trypanosoma cruzi [21] = test: Induction of apoptosis in trypamostigote form of Trypanosoma cruzi Y assessed as necrotic cells at 25 uM after 24 hrs by Annexin V-FITC/propidium iodide staining based flow cytometry relative to untreated control; format: functional; method in brief: as §3
Trypanosoma cruzi [22] = test: Induction of apoptosis in trypamostigote form of Trypanosoma cruzi Y assessed as late apoptotic cells at 25 uM after 24 hrs by Annexin V-FITC/propidium iodide staining based flow cytometry relative to untreated control; format: functional; method in brief: as §3
Trypanosoma cruzi [23] = test: Induction of apoptosis in trypamostigote form of Trypanosoma cruzi Y assessed as necrotic cells at 5 uM after 24 hrs by Annexin V-FITC/propidium iodide staining based flow cytometry; format: functional, organism-based; method in brief: as §3
Trypanosoma cruzi [24] = test: Induction of apoptosis in trypamostigote form of Trypanosoma cruzi Y assessed as late apoptotic cells at 5 uM after 24 hrs by Annexin V-FITC/propidium iodide staining based flow cytometry; format: functional, organism-based; method in brief: as §3
Trypanosoma cruzi [25] = test: Induction of apoptosis in trypamostigote form of Trypanosoma cruzi Y assessed as early apoptotic cells at 5 and 25 uM after 24 hrs by Annexin V-FITC/propidium iodide staining based flow cytometry; format: functional, organism-based; method in brief: as §3

With O=C1c2ccccc2C(=O)N1C/C=N/N=c1\scc(-c2ccc(F)cc2)n1-c1ccccc1 the MNTC at 24 h [1] was 219 µM and the IC50 (Trypanosoma cruzi [2]) was 73.8 µM.

O=C1c2ccccc2C(=O)N1Nc1nc(-c2ccc([N+](=O)[O-])cc2)cs1 gave an MNTC at 24 h [1] of 2.7 µM, an IC50 (Trypanosoma cruzi [3]) of 13.3 µM and an IC50 (Trypanosoma cruzi [2]) of 84.9 µM.

In the case of O=C1c2ccccc2C(=O)N1Nc1nc(-c2ccc(Br)cc2)cs1, the MNTC at 24 h [1] is reported as 2.5 µM, the IC50 (Trypanosoma cruzi [3]) is reported as 14.8 µM and the IC50 (Trypanosoma cruzi [2]) is reported as 89.8 µM.

For NC(=S)NN1C(=O)c2ccccc2C1=O, the MNTC at 24 h [1] was 4.5 µM, the IC50 (Trypanosoma cruzi [3]) was 56.8 µM and the IC50 (Trypanosoma cruzi [2]) was 52 µM.

For O=C1c2ccccc2C(=O)N1C/C=N/N=c1\scc(-c2ccc(Cl)c(Cl)c2)n1-c1ccccc1, the MNTC at 24 h [1] was 197 µM.

O=C1c2ccccc2C(=O)N1Nc1nc(-c2ccc(F)cc2)cs1 showed an MNTC at 24 h [1] of 2.9 µM, an IC50 (Trypanosoma cruzi [3]) of 26.5 µM and an IC50 (Trypanosoma cruzi [2]) of 52.1 µM.

Work on O=C1c2ccccc2C(=O)N1C/C=N/N=c1/[nH]c(CCl)cs1 yielded an MNTC at 24 h [1] of 73.7 µM, an IC50 (Trypanosoma cruzi [3]) of 85.7 µM and an IC50 (Trypanosoma cruzi [2]) of 2.2 µM. The selectivity ratio [4] was 33.5.

In the case of COc1ccc(-c2csc(NN3C(=O)c4ccccc4C3=O)n2)cc1, the MNTC at 24 h [1] is reported as 14.2 µM, the IC50 (Trypanosoma cruzi [3]) is reported as 6.4 µM and the IC50 (Trypanosoma cruzi [2]) is reported as 50.3 µM.

Work on O=C1c2ccccc2C(=O)N1Nc1nc(CCl)cs1 yielded an MNTC at 24 h [1] of 17 µM, an IC50 (Trypanosoma cruzi [3]) of 226 µM and an IC50 (Trypanosoma cruzi [2]) of 54.4 µM. It also gave a selectivity ratio [4] of 0.3.

O=C1c2ccccc2C(=O)N1C/C=N/N=c1\scc(-c2cccc([N+](=O)[O-])c2)n1-c1ccccc1 showed an MNTC at 24 h [1] of 103 µM, an IC50 (Trypanosoma cruzi [3]) of 6 µM and an IC50 (Trypanosoma cruzi [2]) of 0.9 µM. For the same compound, the selectivity ratio [4] was 115, the Activity (Trypanosoma cruzi [5]) was “Active” and the Activity (Trypanosoma cruzi [6]) was “Active”. For the same compound, the Activity (Trypanosoma cruzi [7]) was “Dose-dependent effect”, the Activity (Trypanosoma cruzi [8]) was “Active” and the Activity (Trypanosoma cruzi [9]) was “Active”. The Activity (Trypanosoma cruzi [10]) was “Active”, the Activity (Trypanosoma cruzi [11]) was “Active” and the Activity (Trypanosoma cruzi [12]) was “Active”. The Activity (Trypanosoma cruzi [13]) was “Active”, the Activity (Trypanosoma cruzi [14]) was “Active” and the Activity (Trypanosoma cruzi [15]) was “Active”. The Activity (Trypanosoma cruzi [16]) was “Dose-dependent effect”, the Activity (Trypanosoma cruzi [17]) was “Active” and the Activity (Trypanosoma cruzi [18]) was “Active”. For the same compound, the Activity (Trypanosoma cruzi [19]) was “Dose-dependent effect”, the Activity (Trypanosoma cruzi [20]) was “inactive” and the Activity (Trypanosoma cruzi [21]) was 11%. For the same compound, the Activity (Trypanosoma cruzi [22]) was 11%, the Activity (Trypanosoma cruzi [23]) was “inactive” and the Activity (Trypanosoma cruzi [24]) was “inactive”. For the same compound, the Activity (Trypanosoma cruzi [25]) was “inactive”.

In the case of O=C1c2ccccc2C(=O)N1C/C=N/N=c1\scc(-c2ccc([N+](=O)[O-])cc2)n1-c1ccccc1, the MNTC at 24 h [1] is reported as 207 µM, the IC50 (Trypanosoma cruzi [3]) is reported as 12.2 µM and the IC50 (Trypanosoma cruzi [2]) is reported as 3.2 µM. For the same compound, the selectivity ratio [4] was 64.6.

For O=C1c2ccccc2C(=O)N1C/C=N/N=c1\scc(-c2ccccc2)n1-c1ccccc1, the MNTC at 24 h [1] was 228 µM and the IC50 (Trypanosoma cruzi [2]) was 8.8 µM.

Compound O=C1c2ccccc2C(=O)N1C/C=N/N=c1\scc(-c2ccc(Br)cc2)n1-c1ccccc1 has an MNTC at 24 h [1] of 96.6 µM and an IC50 (Trypanosoma cruzi [2]) of 9.7 µM.

In the case of O=C1c2ccccc2C(=O)N1Nc1nc(-c2ccc(Cl)cc2Cl)cs1, the MNTC at 24 h [1] is reported as 12.8 µM, the IC50 (Trypanosoma cruzi [3]) is reported as 10.1 µM and the IC50 (Trypanosoma cruzi [2]) is reported as 22.7 µM.
